One data set addresses Cathepsin D (Homo sapiens, UniProt P07339). The data set is described as follows: Inhibition of human recombinant CatD using Mca-GKPILFFRLK(DNP)-dR-NH2 as substrate after 1 hr by fluorescence analysis.
Data set [1] has as its system MDR1 (human). The data set is described as follows: Apparent permeability across MDCK cells expressing human MDR1 at 5 uM after 2 hrs by LC-MS analysis. The format is ADME, cell-based, Canis lupus familiaris. The following applies: dog. The method in brief:
(§1)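 MDCK cells retrovirally transduced with human MDR1, seeded on transwells ≥3 days; bidirectional transport at 5 μM, 2 h, 37 °C, LC/MS quantitation. Papp = (dQ/dt)/(A·C0), A 0.11 cm2; ER = Papp B>A / Papp A>B. Means of at least three experiments.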

Another data set addresses Beta-secretase 1 (Homo sapiens, UniProt P56817).
In data set [2] the test system is MDR1 (human). The experiment in a line: Efflux ratio of permeability from basolateral to apical over apical to basolateral side of MDCK cells expressing human MDR1 at 5 uM after 2 hrs by LC/MS analysis. The settings on record: dog. The format is ADME, cell-based, Canis lupus familiaris. The method in brief: as §1

29 compounds from ChEMBL document CHEMBL2046351, “Discovery of cyclic sulfone hydroxyethylamines as potent and selective β-site APP-cleaving enzyme 1 (BACE1) inhibitors: structure-based design and in vivo reduction of amyloid β-peptides” (J Med Chem, 2012) can be followed below.

Sequence of Beta-secretase 1 (P56817 whole entry): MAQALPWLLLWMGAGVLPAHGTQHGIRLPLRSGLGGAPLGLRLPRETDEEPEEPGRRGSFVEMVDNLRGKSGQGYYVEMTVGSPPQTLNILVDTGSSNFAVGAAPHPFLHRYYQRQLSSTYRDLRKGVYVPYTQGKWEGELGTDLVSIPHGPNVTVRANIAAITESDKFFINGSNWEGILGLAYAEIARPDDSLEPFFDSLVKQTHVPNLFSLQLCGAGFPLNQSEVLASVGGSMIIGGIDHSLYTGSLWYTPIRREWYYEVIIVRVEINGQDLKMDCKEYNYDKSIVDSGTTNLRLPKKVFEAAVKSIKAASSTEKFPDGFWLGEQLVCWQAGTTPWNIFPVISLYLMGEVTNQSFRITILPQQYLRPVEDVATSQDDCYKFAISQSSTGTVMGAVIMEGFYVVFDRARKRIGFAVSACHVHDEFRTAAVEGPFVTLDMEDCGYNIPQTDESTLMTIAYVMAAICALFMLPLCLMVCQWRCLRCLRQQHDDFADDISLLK
Sequence of Cathepsin D (P07339 65-162 limits assumed): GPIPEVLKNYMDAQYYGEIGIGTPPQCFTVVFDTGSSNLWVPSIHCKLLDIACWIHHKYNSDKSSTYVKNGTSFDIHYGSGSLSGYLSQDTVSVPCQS
Sequence of Cathepsin D (P07339 169-412 limits assumed): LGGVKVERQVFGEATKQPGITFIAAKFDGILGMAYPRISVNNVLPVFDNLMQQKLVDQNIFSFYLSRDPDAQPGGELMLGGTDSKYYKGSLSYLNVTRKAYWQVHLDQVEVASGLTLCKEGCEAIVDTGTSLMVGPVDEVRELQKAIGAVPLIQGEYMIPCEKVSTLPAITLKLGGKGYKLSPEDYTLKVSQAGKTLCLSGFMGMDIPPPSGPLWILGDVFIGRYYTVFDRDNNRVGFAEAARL

Regarding `CC(C)(C)c1cccc(CN[C@H]2CS(=O)(=O)C[C@@H](Cc3cc(F)c4c(c3)C3(CCC3)CN4)[C@@H]2O)c1` (racemic), the IC50 at Cathepsin D was found to be 80 nM; on Beta-secretase 1, 560 nM. The Papp at 2 h, 5 µM in the data set with MDR1 (human) [1] is 6 ×10⁻⁶ cm/s. In addition, the efflux ratio at 2 h, 5 µM in the data set with MDR1 (human) [2] stood at 3.
`CN(C)CC(=O)Nc1ccc(C[C@@H]2CS(=O)(=O)C[C@H](NCc3cccc(C(C)(C)C)c3)[C@H]2O)cc1F`: the IC50 at Cathepsin D is more than 10000 nM. Moreover, the apparent permeability (Papp) at 2 h, 5 µM in the data set with MDR1 (human) [1] was 6 ×10⁻⁶ cm/s.
On to `CCc1cc(C[C@@H]2CS(=O)(=O)C[C@H](NCc3cccc(C(C)(C)C)c3)[C@H]2O)cc(F)c1NC(=O)CN(C)C`, for which the IC50 on Cathepsin D was more than 10000 nM. The apparent permeability coefficient (Papp) at 2 h, 5 µM in the data set with MDR1 (human) [1] stood at 13 ×10⁻⁶ cm/s.
In the case of `CC(C)(C)c1cccc(CN[C@H]2CS(=O)(=O)C[C@@H](Cc3ccc(N)nc3)[C@@H]2O)c1` (racemic), the figures for the IC50 on Cathepsin D and at Beta-secretase 1 were more than 10000 nM and 1620 nM, respectively. Moreover, the Papp at 2 h, 5 µM with MDR1 (human) [1] is 17.4 ×10⁻⁶ cm/s. The efflux ratio at 2 h, 5 µM in the data set on MDR1 (human) [2] turned out to be 16.
As for `CC(C)(C)c1cccc(CN[C@H]2CS(=O)(=O)C[C@@H](Cc3ccc4[nH]ncc4c3)[C@@H]2O)c1` (racemic), the values for the IC50 at Cathepsin D and against Beta-secretase 1 were 3750 nM and 1450 nM, respectively. The Papp at 2 h, 5 µM in the data set on MDR1 (human) [1] was 23 ×10⁻⁶ cm/s. For the same compound, the efflux ratio at 2 h, 5 µM in the data set with MDR1 (human) [2] is 11.
Take `CC(C)(C)c1cccc(CN[C@H]2CS(=O)(=O)C[C@@H](Cc3cc(F)c(N)c(-c4cc[nH]n4)c3)[C@@H]2O)c1` (racemic): the IC50 at Cathepsin D was determined as 600 nM; at Beta-secretase 1, 28 nM. Moreover, the Papp at 2 h, 5 µM in the data set on MDR1 (human) [1] amounted to 20 ×10⁻⁶ cm/s. Moreover, in the data set on MDR1 (human) [2], the efflux ratio at 2 h, 5 µM turned out to be 17.
As to `CC(C)(C)c1cccc(CN[C@H]2CS(=O)(=O)C[C@@H](Cc3cc(F)c(N)c(OCCF)c3)[C@@H]2O)c1`, the IC50 at Cathepsin D was determined as 2000 nM; against Beta-secretase 1 it was 43 nM. Moreover, the Papp at 2 h, 5 µM with MDR1 (human) [1] was 26 ×10⁻⁶ cm/s. For the same compound, the efflux ratio at 2 h, 5 µM in the data set on MDR1 (human) [2] worked out at 16.
Take `CC(C)(C)c1cccc(CN[C@H]2CS(=O)(=O)C[C@@H](Cc3cc(F)c(N)c(-c4ccoc4)c3)[C@@H]2O)c1`: the IC50 on Cathepsin D amounted to 510 nM; on Beta-secretase 1, 150 nM. Also, in the data set with MDR1 (human) [1], the Papp at 2 h, 5 µM is 3 ×10⁻⁶ cm/s. The efflux ratio at 2 h, 5 µM in the data set on MDR1 (human) [2] was 2.
In the case of `CC(C)(C)c1cccc(CN[C@H]2CS(=O)(=O)C[C@@H](Cc3cc(F)c(N)c(-c4ccco4)c3)[C@@H]2O)c1`, the figures for the IC50 at Cathepsin D and against Beta-secretase 1 were 360 nM and 79 nM, respectively. Further, the Papp at 2 h, 5 µM in the data set with MDR1 (human) [1] came to 2 ×10⁻⁶ cm/s. In addition, the efflux ratio at 2 h, 5 µM in the data set on MDR1 (human) [2] amounted to 2.
For `CC(C)(C)O[C@H]1C[C@@H]1CN[C@H]1CS(=O)(=O)C[C@@H](Cc2cc(F)c(N)c(OC(C(F)(F)F)C(F)(F)F)c2)[C@@H]1O` (mixture of isomers), the results for the IC50 on Cathepsin D and against Beta-secretase 1 were 3710 nM and more than 10000 nM, respectively. For the same compound, the efflux ratio at 2 h, 5 µM in the data set on MDR1 (human) [2] turned out to be 4.
`CCc1cc(C[C@@H]2CS(=O)(=O)C[C@H](NCc3cccc(C(C)(C)C)c3)[C@H]2O)cc(F)c1N`: the IC50 on Cathepsin D is 2000 nM; on Beta-secretase 1 it was 870 nM. Further, in the data set on MDR1 (human) [1], the Papp at 2 h, 5 µM was 23 ×10⁻⁶ cm/s. Also, the efflux ratio at 2 h, 5 µM in the data set with MDR1 (human) [2] came to 2.
Take `COCCOc1cc(C[C@@H]2CS(=O)(=O)C[C@H](NCc3cccc(C(C)(C)C)c3)[C@H]2O)cc(F)c1N`: the IC50 at Cathepsin D was 3980 nM. Besides, in the data set with MDR1 (human) [1], the Papp at 2 h, 5 µM was determined as 25 ×10⁻⁶ cm/s.
Regarding `CC(F)(F)c1cccc(CN[C@H]2CS(=O)(=O)C[C@@H](Cc3cc(F)c(N)c(Br)c3)[C@@H]2O)c1`, the IC50 at Cathepsin D stood at 4160 nM. In the data set on MDR1 (human) [1], the Papp at 2 h, 5 µM was found to be 28 ×10⁻⁶ cm/s. Also, the efflux ratio at 2 h, 5 µM in the data set on MDR1 (human) [2] was 4.
With `CC(C)(C)c1cccc(CN[C@H]2CS(=O)(=O)C[C@@H](Cc3cc(F)c(N)c(C4CC4)c3)[C@@H]2O)c1`, the IC50 on Cathepsin D came out at 1740 nM; against Beta-secretase 1 it was 94 nM. For the same compound, the Papp at 2 h, 5 µM in the data set with MDR1 (human) [1] amounted to 16 ×10⁻⁶ cm/s. Further, the efflux ratio at 2 h, 5 µM in the data set with MDR1 (human) [2] was 3.
In the case of `CCCOc1cccc(C[C@@H]2CS(=O)(=O)C[C@H](NCc3cccc(C(C)(C)C)c3)[C@H]2O)c1` (relative stereo), the IC50 was 290 nM on Cathepsin D and 670 nM against Beta-secretase 1. Also, in the data set on MDR1 (human) [1], the Papp at 2 h, 5 µM was 2 ×10⁻⁶ cm/s. The efflux ratio at 2 h, 5 µM in the data set on MDR1 (human) [2] stood at 1.
On to `C[C@@H](Oc1cc(C[C@@H]2CS(=O)(=O)C[C@H](NCc3cccc(C(C)(C)C)c3)[C@H]2O)cc(F)c1N)C(F)(F)F`, for which the values for the IC50 at Cathepsin D and against Beta-secretase 1 were 480 nM and 3 nM, respectively. Also, the apparent permeability (Papp) at 2 h, 5 µM with MDR1 (human) [1] worked out at 10 ×10⁻⁶ cm/s. Besides, the efflux ratio at 2 h, 5 µM in the data set on MDR1 (human) [2] came out at 5.
For the compound `CC(C)(C)c1cccc(CN[C@H]2CS(=O)(=O)C[C@@H](Cc3ccc(N)c(OCC(F)(F)F)c3)[C@@H]2O)c1`, the results for the IC50 on Cathepsin D and against Beta-secretase 1 were 4370 nM and 36 nM, respectively. Moreover, the apparent permeability coefficient (Papp) at 2 h, 5 µM with MDR1 (human) [1] stood at 23 ×10⁻⁶ cm/s. Also, in the data set on MDR1 (human) [2], the efflux ratio at 2 h, 5 µM was 3.
For the compound `CC(C)(C)c1cccc(CN[C@H]2CS(=O)(=O)C[C@@H](Cc3ccc4[nH]cc(CC(F)F)c4c3)[C@@H]2O)c1` (racemic), the IC50 on Cathepsin D was 1220 nM. In addition, the Papp at 2 h, 5 µM with MDR1 (human) [1] stood at 6 ×10⁻⁶ cm/s. For the same compound, the efflux ratio at 2 h, 5 µM in the data set with MDR1 (human) [2] came out at 8.
As to `CC(C)(C)c1cccc(CN[C@H]2CS(=O)(=O)C[C@@H](Cc3cc(F)c(N)c(OC4COC4)c3)[C@@H]2O)c1`, at Cathepsin D, the concentration for half-maximal inhibition (IC50) amounted to 1150 nM. The Papp at 2 h, 5 µM with MDR1 (human) [1] worked out at 23 ×10⁻⁶ cm/s.
On to `CC(C)(C)c1cccc(CN[C@H]2CS(=O)(=O)C[C@@H](Cc3ccc(N)c(OC(F)(F)F)c3)[C@@H]2O)c1` (racemic), for which the IC50 was 7990 nM at Cathepsin D and 130 nM against Beta-secretase 1. Besides, the Papp at 2 h, 5 µM in the data set with MDR1 (human) [1] was 15 ×10⁻⁶ cm/s. In the data set on MDR1 (human) [2], the efflux ratio at 2 h, 5 µM was determined as 2.
Consider `CC(C)Oc1cc(C[C@@H]2CS(=O)(=O)C[C@H](NCc3cccc(C(C)(C)C)c3)[C@H]2O)cc(F)c1N`, for which the IC50 at Cathepsin D was 2220 nM; at Beta-secretase 1, 43 nM. In the data set with MDR1 (human) [1], the Papp at 2 h, 5 µM stood at 14 ×10⁻⁶ cm/s. In addition, the efflux ratio at 2 h, 5 µM in the data set with MDR1 (human) [2] is 3.
As to `CC(C)(C)c1cccc(CN[C@H]2CS(=O)(=O)C[C@@H](Cc3cc(F)c(N)c(C[C@H](O)C(F)(F)F)c3)[C@@H]2O)c1`, the half-inhibitory concentration (IC50) on Cathepsin D came out at 1050 nM. In addition, the Papp at 2 h, 5 µM in the data set with MDR1 (human) [1] is 13 ×10⁻⁶ cm/s.
On to `CC(C)(C)c1cccc(CN[C@H]2CS(=O)(=O)C[C@@H](Cc3cc(F)c(N)c(OCCC(F)(F)F)c3)[C@@H]2O)c1`, for which the IC50 at Cathepsin D stood at 2400 nM; at Beta-secretase 1, 75 nM. Moreover, in the data set on MDR1 (human) [1], the Papp at 2 h, 5 µM is 12 ×10⁻⁶ cm/s. For the same compound, the efflux ratio at 2 h, 5 µM with MDR1 (human) [2] was 4.
As to `CO[C@@H](Cc1cc(C[C@@H]2CS(=O)(=O)C[C@H](NCc3cccc(C(C)(C)C)c3)[C@H]2O)cc(F)c1N)C(F)(F)F`, on Cathepsin D, the IC50 stood at 1140 nM. In addition, in the data set on MDR1 (human) [1], the apparent permeability coefficient (Papp) at 2 h, 5 µM stood at 9 ×10⁻⁶ cm/s.
In the same order, the values of `CCOC[C@@H](Oc1cc(C[C@@H]2CS(=O)(=O)C[C@H](NCc3cccc(C(C)(C)C)c3)[C@H]2O)cc(F)c1N)C(F)(F)F` are 230 nM and 11 ×10⁻⁶ cm/s.
With `CCc1c[nH]c2ccc(C[C@@H]3CS(=O)(=O)C[C@H](NCc4cccc(C(C)(C)C)c4)[C@H]3O)cc12` (racemic), the IC50 at Cathepsin D was determined as 2480 nM; on Beta-secretase 1, 200 nM.
Regarding `COCCOC[C@@H](Oc1cc(C[C@@H]2CS(=O)(=O)C[C@H](NCc3cccc(C(C)(C)C)c3)[C@H]2O)cc(F)c1N)C(F)(F)F`, on Cathepsin D, the IC50 was 250 nM. In the data set with MDR1 (human) [1], the Papp at 2 h, 5 µM was 12 ×10⁻⁶ cm/s.
`CC(C)(C)c1cccc(CN[C@H]2CS(=O)(=O)C[C@@H](Cc3cc(F)c4c(c3)C3(CCC(F)(F)CC3)CN4)[C@@H]2O)c1` (racemic): the IC50 at Cathepsin D was determined as 3530 nM.
With `CCOC[C@H](Oc1cc(C[C@@H]2CS(=O)(=O)C[C@H](NCc3cccc(C(C)(C)C)c3)[C@H]2O)cc(F)c1N)C(F)(F)F`, at Cathepsin D, the IC50 was found to be 1230 nM. In addition, the Papp at 2 h, 5 µM in the data set with MDR1 (human) [1] came to 8 ×10⁻⁶ cm/s.
